Experiment [1] deals with T1, Glutathione reductase, mitochondrial (Homo sapiens, UniProt P00390).
T1 sequence (P00390 whole entry): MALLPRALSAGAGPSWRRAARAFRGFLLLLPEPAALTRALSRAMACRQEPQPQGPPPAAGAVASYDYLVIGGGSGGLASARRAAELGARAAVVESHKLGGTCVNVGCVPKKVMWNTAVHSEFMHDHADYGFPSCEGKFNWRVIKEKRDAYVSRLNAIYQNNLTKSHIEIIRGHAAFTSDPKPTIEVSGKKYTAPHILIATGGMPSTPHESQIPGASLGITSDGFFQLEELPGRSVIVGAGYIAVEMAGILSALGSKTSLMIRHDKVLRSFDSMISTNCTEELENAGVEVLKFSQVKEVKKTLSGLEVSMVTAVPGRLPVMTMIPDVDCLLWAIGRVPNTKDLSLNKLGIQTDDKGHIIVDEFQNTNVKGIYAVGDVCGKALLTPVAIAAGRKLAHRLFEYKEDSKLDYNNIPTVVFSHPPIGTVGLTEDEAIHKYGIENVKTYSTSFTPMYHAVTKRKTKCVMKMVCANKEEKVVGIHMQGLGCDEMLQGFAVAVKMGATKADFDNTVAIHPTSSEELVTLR
The experiment can be described thus: Inhibition of human GR.

Another experiment concerns the target Trypanothione reductase (Trypanosoma brucei brucei, UniProt P39051). The experiment is described as follows: Inhibition of TR by DTNB-coupled assay. The method in brief:
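Trypanothione reductase in 40 mM potassium HEPES pH 7.4, 1 mM EDTA with 4.22 µM trypanothione disulfide, 70.3 µM DTNB, 2.81 mU/mL TR. Compounds added from DMSO stocks, tested over 1.91 ng/mL to 31.2 µg/mL. NADPH added to start the reaction, 135 µM in the added solution. Plates incubated 60 min at 30°C, absorbance read at 405 nm. IC50 values determined.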

The next experiment concerns Trypanosoma brucei. The experiment is described as follows: Antiproliferative activity against Trypanosoma brucei. The format is functional, organism-based. The method in brief:
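Bloodstream T. b. brucei S427 seeded at 10^3 cells/ml in HMI9 medium, 0.5% DMSO, inhibitor 50 to 0.2 μM serially diluted from 10 mM DMSO stocks. Incubated 72 h, 37 °C, 5% CO2, humidified. Then 45 μM resazurin added, further 4 h, resorufin fluorescence read (ex 528, em 590 nm). Triplicates, three separate occasions; weighted means ± SEM.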

Experiment [2] can be described thus: Selectivity for TR over human GR.

Sequence of Trypanothione reductase (P39051 whole entry): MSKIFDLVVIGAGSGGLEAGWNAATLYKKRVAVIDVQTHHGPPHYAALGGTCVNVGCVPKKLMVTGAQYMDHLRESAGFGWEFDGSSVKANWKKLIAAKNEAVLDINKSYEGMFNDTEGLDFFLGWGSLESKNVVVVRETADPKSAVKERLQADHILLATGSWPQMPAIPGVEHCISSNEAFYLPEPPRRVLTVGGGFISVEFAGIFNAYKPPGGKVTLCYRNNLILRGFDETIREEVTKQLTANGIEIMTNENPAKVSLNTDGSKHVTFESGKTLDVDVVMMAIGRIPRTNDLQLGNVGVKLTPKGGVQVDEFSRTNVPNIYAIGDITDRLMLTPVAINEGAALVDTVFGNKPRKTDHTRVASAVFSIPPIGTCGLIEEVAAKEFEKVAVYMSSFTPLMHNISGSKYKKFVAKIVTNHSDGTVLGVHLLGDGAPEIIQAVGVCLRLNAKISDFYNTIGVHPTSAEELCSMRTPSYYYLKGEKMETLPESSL

The IC50 is the midpoint of a concentration-inhibition curve. Read a low IC50 as inhibition by little substance. The term EC50 denotes the midpoint of the concentration-response curve. Higher therefore signals weaker potency. For `CCCCOC(=O)c1ccc(NCCC(=O)c2cccc([N+](=O)[O-])c2)cc1`, the IC50 in experiment [1] is more than 135 µM; against Trypanothione reductase it was 2.4 µM. Further, in the experiment on Trypanosoma brucei, the EC50 was 0.96 µM.
As for `CCc1ccc(NCCC(=O)c2ccc(Cl)c(Cl)c2)cc1`, the figures for the IC50 (in experiment [1]; against Trypanothione reductase) were more than 157 µM and 107 µM, respectively. The compound further displayed an EC50 with Trypanosoma brucei of 1.65 µM.
As to `CN(C)CCC(=O)c1ccc(Cl)c(Cl)c1`, in experiment [2], the Ratio IC50 worked out at 20. The IC50 came out at 64.8 µM in experiment [1] and 3.3 µM at Trypanothione reductase. The compound also registered an EC50 in the experiment on Trypanosoma brucei of 1 µM.
Consider `O=C(CCNc1cccc(F)c1)c1cccc([N+](=O)[O-])c1`, for which the IC50 in experiment [1] was more than 173 µM; at Trypanothione reductase, 3.3 µM. In the experiment on Trypanosoma brucei, this compound had an EC50 of 0.82 µM.
Turning to `CC(C)c1cc(CN(C)C)cc(C(C)C)c1O`, in experiment [2], the Ratio IC50 turned out to be 6.7. Also, the IC50 is 79.3 µM in experiment [1] and 11.8 µM at Trypanothione reductase. For the same compound, the EC50 in the experiment on Trypanosoma brucei is more than 50 µM.
Turning to `CN(C)CCC(=O)c1cccc([N+](=O)[O-])c1`, the Ratio IC50 in experiment [2] was 59. Besides, the results for the IC50 (in experiment [1]; at Trypanothione reductase) were 20.3 µM and 0.34 µM, respectively. In the experiment with Trypanosoma brucei, this compound returned an EC50 of 0.68 µM.
Consider `O=C(CCNc1ccccc1)c1cccc([N+](=O)[O-])c1`, for which the Ratio IC50 in experiment [2] worked out at 35. Moreover, the IC50 in experiment [1] was found to be 58 µM; at Trypanothione reductase it was 1.7 µM. In addition, the EC50 in the experiment on Trypanosoma brucei was 1.01 µM.
For `Cc1cccc(NCCC(=O)c2cccc([N+](=O)[O-])c2)c1C` the same measures were 58, 86.3 µM, 1.5 µM and 0.15 µM.
For `CC(C)(C)c1cc(CNCCO)cc(C(C)(C)C)c1O` the same measures were 13, 24.9 µM, 2 µM and 3.01 µM.
In the experiment with Trypanosoma brucei, `N=C(N)c1ccc(OCCCCCOc2ccc(C(=N)N)cc2)cc1` [PENTAMIDINE] registered an IC50 of 0.0046 µM.
With `CS(=O)(=O)c1ccc(C(=O)CCN2CCCCC2)cc1`, in experiment [2], the Ratio IC50 came out at 13. The IC50 in experiment [1] worked out at 105 µM; against Trypanothione reductase it was 7.8 µM. Besides, the EC50 in the experiment on Trypanosoma brucei worked out at 0.95 µM.
For the compound `CC(C)(C)c1cc(CN2CCCCCC2)cc(C(C)(C)C)c1O`, the IC50 in experiment [1] is more than 155 µM; against Trypanothione reductase, 38.8 µM. Also, in the experiment on Trypanosoma brucei, the response was half-maximal at 3.3 µM (EC50).
For `O=C(CCN1CCOCC1)c1ccc(Cl)cc1` the same measures were more than 212 µM, 148 µM and 0.98 µM.
With `CN(C)CCC(=O)c1ccc(S(C)(=O)=O)cc1`, the Ratio IC50 in experiment [2] is 7. Further, the IC50 in experiment [1] stood at 20.4 µM; on Trypanothione reductase it was 2.9 µM. The response in the experiment with Trypanosoma brucei was half-maximal at 0.55 µM (EC50).

Source of the values: ChEMBL document CHEMBL1148843, “High-throughput screening affords novel and selective trypanothione reductase inhibitors with anti-trypanosomal activity” (Bioorg Med Chem Lett, 2007).
